Activity calls are given as the source filed them. No cut-off for these calls is given here.
Columns and labels:
[1] = biological target: T1, Protein mono-ADP-ribosyltransferase PARP10 (Homo sapiens, UniProt Q53GL7); experiment: Inhibition of PARP10 (unknown origin)
T1 sequence (Q53GL7 whole entry): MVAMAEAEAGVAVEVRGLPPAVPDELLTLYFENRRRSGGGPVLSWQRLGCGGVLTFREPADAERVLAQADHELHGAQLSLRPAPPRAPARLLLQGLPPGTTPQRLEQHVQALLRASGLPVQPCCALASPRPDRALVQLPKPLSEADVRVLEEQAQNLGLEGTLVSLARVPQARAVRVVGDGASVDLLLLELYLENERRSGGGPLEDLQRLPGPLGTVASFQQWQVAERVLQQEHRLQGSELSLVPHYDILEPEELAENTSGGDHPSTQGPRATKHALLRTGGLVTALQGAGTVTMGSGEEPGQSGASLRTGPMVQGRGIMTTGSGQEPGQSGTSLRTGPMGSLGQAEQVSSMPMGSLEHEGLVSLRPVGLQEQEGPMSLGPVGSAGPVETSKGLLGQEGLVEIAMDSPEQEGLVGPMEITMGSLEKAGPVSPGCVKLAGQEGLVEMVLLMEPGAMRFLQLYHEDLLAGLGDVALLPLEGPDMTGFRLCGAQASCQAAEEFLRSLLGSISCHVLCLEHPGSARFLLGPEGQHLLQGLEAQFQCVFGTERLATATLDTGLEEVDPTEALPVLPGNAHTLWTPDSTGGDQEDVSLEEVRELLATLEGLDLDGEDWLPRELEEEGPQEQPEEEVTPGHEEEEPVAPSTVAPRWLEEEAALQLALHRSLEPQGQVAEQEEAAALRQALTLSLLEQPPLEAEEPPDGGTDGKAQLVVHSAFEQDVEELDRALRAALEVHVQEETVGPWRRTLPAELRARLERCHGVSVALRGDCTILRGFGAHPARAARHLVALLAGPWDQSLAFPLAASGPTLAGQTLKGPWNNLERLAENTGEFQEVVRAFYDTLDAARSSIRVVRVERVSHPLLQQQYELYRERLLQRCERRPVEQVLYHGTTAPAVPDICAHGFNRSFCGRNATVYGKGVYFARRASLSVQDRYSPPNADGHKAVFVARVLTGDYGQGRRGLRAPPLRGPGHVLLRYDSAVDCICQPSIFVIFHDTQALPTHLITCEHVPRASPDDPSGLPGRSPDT

[2] = Inhibition of tankyrase (unknown origin) expressed in TCF/LEF-HEK293 cells assessed as inhibition of Wnt/beta-catenin signaling pathway in Wnt3a conditioned medium measured after 20 hrs by luciferase reporter gene assay; assay type: cell-based; settings: Homo sapiens
DLD-1 [3] = experiment: Anti-proliferative activity against human DLD1 cells assessed as inhibition of colony formation at 1 uM measured after 18 days under normal serum condition by trypan blue staining based light microscopic analysis; assay type: functional, cell-based
Procedure, shortened: (§1)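 DLD-1 colony-forming assay under normal serum: 1000 cells/well, with 1.0 µM or 100 nM compound, or a 1% DMSO (v/v) vehicle control. Colonies were counted, n = 3.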

[4] = biological target: T2, Protein mono-ADP-ribosyltransferase PARP15 (Homo sapiens, UniProt Q460N3); experiment: Inhibition of PARP15 (unknown origin)
T2 sequence (Q460N3 whole entry): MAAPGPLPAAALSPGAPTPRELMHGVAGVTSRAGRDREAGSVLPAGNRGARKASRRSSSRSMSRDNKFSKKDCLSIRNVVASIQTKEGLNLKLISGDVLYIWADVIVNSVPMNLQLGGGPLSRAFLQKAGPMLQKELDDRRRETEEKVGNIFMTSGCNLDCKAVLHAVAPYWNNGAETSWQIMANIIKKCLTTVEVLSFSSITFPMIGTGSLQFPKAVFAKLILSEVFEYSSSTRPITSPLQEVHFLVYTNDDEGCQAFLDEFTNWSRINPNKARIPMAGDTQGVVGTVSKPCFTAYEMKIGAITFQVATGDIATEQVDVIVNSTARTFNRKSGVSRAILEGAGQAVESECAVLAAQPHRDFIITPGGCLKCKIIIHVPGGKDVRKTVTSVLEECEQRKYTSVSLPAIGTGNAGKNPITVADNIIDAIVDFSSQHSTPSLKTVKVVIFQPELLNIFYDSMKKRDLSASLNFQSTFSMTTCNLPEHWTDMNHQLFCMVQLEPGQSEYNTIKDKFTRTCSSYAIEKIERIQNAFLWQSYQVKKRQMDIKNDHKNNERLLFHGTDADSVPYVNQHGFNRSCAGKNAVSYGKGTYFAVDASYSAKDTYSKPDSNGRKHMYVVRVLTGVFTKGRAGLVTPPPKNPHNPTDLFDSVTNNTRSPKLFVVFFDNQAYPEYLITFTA

DLD-1 [5] = experiment: Anti-proliferative activity against human DLD1 cells assessed as inhibition of colony formation at 100 nM measured after 18 days under normal serum condition by trypan blue staining based light microscopic analysis; assay type: functional, cell-based; procedure, shortened: as §1
[6] = biological target: Poly [ADP-ribose] polymerase 2 (Homo sapiens, UniProt Q9UGN5); experiment: Inhibition of recombinant human N-terminal GST-tagged PARP2 (2 to 583 residues) expressed in baculovirus infected Sf9 cells measured after 1 hr by chemiluminescence assay
HEK293 = experiment: Cytotoxicity against HEK293 cells by light microscopic analysis; assay type: cell-based; settings: human
Procedure, shortened: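 Viability of TCF/LEF reporter HEK293 cells was checked by light microscopy during the Wnt-signaling reporter assay.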

[7] = biological target: T3, Protein mono-ADP-ribosyltransferase PARP3 (Homo sapiens, UniProt Q9Y6F1); experiment: Inhibition of PARP3 (unknown origin)
T3 sequence (Q9Y6F1 whole entry): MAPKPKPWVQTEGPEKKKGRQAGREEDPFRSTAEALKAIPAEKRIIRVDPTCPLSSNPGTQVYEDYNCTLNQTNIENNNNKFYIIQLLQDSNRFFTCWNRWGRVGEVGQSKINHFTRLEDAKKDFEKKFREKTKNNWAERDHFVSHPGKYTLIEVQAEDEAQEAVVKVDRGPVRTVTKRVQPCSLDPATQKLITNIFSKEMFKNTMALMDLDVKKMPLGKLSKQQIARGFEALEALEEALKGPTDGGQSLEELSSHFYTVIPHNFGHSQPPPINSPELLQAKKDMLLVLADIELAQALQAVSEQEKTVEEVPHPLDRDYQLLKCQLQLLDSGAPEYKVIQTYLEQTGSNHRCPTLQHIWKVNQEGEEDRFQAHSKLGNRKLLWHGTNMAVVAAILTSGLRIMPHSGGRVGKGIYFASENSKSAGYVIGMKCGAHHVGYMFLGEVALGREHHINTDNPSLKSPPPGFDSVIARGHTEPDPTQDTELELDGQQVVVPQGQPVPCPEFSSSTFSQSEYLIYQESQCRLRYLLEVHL

[8] = biological target: Poly [ADP-ribose] polymerase 1 (Homo sapiens, UniProt P09874); experiment: Inhibition of full length recombinant human N-terminal GST-tagged PARP1 expressed in Baculovirus infected Sf9 cells using TACS-Sapphire as substrate measured after 1 hr by colorimetric assay; settings: read-out: IC50
Chain of Poly [ADP-ribose] polymerase 1 (P09874 whole entry): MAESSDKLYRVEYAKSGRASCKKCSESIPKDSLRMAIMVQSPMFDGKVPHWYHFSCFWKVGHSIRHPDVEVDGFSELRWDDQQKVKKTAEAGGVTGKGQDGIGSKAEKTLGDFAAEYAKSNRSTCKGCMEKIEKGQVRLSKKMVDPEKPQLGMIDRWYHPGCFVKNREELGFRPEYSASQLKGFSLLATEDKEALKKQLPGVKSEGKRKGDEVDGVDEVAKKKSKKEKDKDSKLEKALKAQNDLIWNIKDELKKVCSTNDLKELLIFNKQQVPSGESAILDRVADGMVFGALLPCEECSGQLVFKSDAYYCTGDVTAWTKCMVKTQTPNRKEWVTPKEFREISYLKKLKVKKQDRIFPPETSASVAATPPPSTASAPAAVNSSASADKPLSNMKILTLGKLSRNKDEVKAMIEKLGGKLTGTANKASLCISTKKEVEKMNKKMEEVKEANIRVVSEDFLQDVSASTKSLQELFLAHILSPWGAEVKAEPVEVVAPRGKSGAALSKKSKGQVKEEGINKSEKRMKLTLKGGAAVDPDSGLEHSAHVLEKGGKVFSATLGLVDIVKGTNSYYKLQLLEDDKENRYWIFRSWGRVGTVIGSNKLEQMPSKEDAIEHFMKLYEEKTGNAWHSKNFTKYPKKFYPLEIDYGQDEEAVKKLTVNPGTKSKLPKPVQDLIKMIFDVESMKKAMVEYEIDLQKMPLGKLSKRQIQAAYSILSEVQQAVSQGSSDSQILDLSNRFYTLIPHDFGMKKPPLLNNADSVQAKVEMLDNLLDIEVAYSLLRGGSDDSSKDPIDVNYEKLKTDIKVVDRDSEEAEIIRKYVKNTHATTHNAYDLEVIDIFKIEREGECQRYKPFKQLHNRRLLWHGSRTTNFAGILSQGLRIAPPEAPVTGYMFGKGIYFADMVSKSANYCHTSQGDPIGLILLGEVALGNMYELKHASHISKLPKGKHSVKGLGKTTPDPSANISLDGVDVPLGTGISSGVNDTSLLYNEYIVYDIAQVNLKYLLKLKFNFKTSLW

Chain of Poly [ADP-ribose] polymerase 2 (Q9UGN5 whole entry, the tested form may be a part): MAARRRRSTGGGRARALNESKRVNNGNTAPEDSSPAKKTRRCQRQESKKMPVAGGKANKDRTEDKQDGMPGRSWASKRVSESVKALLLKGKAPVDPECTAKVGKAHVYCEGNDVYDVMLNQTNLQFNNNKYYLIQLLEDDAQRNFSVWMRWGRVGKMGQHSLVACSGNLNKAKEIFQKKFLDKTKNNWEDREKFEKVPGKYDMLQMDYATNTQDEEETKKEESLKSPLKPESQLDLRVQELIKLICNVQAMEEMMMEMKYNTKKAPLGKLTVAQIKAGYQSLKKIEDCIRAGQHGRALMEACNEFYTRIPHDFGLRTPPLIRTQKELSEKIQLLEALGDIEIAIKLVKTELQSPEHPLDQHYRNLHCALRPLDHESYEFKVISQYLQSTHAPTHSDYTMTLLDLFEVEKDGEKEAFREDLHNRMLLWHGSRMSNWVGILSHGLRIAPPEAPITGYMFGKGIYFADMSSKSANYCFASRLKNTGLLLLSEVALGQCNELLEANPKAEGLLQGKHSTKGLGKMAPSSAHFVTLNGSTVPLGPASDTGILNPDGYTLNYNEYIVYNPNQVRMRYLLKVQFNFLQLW

Row | SMILES | IC50 [1] | IC50 ([2]; read-out: IC50) | IC50 ([2]; read-out: pIC50 (converted)) | inhibition (DLD-1 [3]) | IC50 [4] | inhibition (DLD-1 [5]) | IC50 [6] | Activity (HEK293) | IC50 [7] | IC50 [8]
1 | O=C(CCc1nc2ccccc2c(=O)[nH]1)Nc1ccc(C(=O)Nc2cccc3cccnc23)cc1 | > 100 µM | 0.029 µM | 0.0288 µM | Active | > 100 µM | Active | 6.9 µM | Non-Toxic | 40 µM | 8.2 µM
2 | Cc1cccc2c(=O)[nH]c(CCC(=O)Nc3ccc(C(=O)Nc4cccc5cccnc45)cc3)nc12 | > 100 µM | 0.037 µM | 0.0372 µM | Active | > 100 µM | Active | 11.6 µM | Non-Toxic | 45 µM | 6.5 µM
